ChEMBL document CHEMBL2407056, “3-(Oxazolo[4,5-b]pyridin-2-yl)anilides as a novel class of potent inhibitors for the kinetoplastid Trypanosoma brucei, the causative agent for human African trypanosomiasis” (Eur J Med Chem, 2013)
In brackets after ≈: the same amount, converted by molar mass.

Key:
Leishmania donovani [1] = assay: Antimicrobial activity against Leishmania donovani MHOM/ET/67/L82 amastigote form after 70 hrs by Alamar blue assay; format: functional, organism-based; conditions: MHOM/ET/67/L82, 70 h
Summary of the method: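 Axenic amastigotes grown at 37 °C in SM medium pH 5.4 with 10% heat-inactivated FBS, 5% CO2; 10⁵ parasites per well exposed to eleven 3-fold dilutions (100 to 0.002 µg/mL) for 70 h. Alamar Blue (resazurin) added for 2–4 h, fluorescence read at ex 536/em 588 nm. IC50 by linear regression from sigmoidal curves; miltefosine control.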

[2] = Kinetic solubility of the compound in phosphate buffer at pH 2 by nephelometry; format: physicochemical; conditions: read-out: Kinetic_solubility
[3] = Selectivity index, ratio of IC50 for rat L6 cells to IC50 for Trypanosoma cruzi Tulahuen C2C4 amastigote stage; format: toxicity, cell-based; conditions: read-out: Ratio IC50
[4] = Selectivity index, ratio of IC50 for HEK293 cells to IC50 for Trypanosoma brucei brucei 427 bloodstream form; format: toxicity, cell-based; conditions: human, read-out: Ratio IC50
Summary of the method: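 HEK293 cells (55 µL of 72,727 cells/mL in DMEM + 10% FCS) in 384-well plates, 24 h at 37 °C/5% CO2. Drug diluted 1:21 from DMSO, final 83.34 to 0.0004 µM, 48 h. […] SI relative to T. b. brucei.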

L6 = assay: Cytotoxicity against rat L6 cells after 70 hrs by Alamar blue assay; format: cell-based; conditions: L6, 70 h
Summary of the method: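 4000 L-6 cells per well in RPMI 1640 with L-glutamine and 10% FBS. Eleven 3-fold dilutions from 100 to 0.002 µg/mL for 70 h; Alamar Blue 2 h, fluorescence at ex 536/em 588 nm. IC50 by linear regression from sigmoidal curves; podophyllotoxin control.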

[5] = tested on: Trypanosoma brucei brucei; assay: Antitrypanosomal activity against Trypanosoma brucei brucei 427 bloodstream form after 48 hrs by Alamar blue assay; format: functional, organism-based; conditions: Trypanosoma brucei, 427, 48 h
Summary of the method: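 Bloodstream parasites in 384-well plates, 24 h preincubation at 37 °C/5% CO2. DMSO dilutions diluted 1:21 in DMEM and added to give final 41.67 to 0.0004 µM; 48 h incubation. 70% Alamar Blue in HMI-9 + 10% FCS added, 2 h at 37 °C then 22 h at room temperature; read at ex 535/em 590 nm.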

[6] = Selectivity index, ratio of IC50 for rat L6 cells to IC50 for Trypanosoma brucei rhodesiense STIB 900 bloodstream form; format: toxicity, cell-based; conditions: read-out: Ratio IC50
Summary of the method: (§1)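 Bloodstream forms (4×10³/well) in MEM with 25 mM HEPES, extra glucose, non-essential amino acids, 0.2 mM 2-mercaptoethanol, 1 mM pyruvate and 15% heat-inactivated horse serum. Eleven 3-fold dilutions from 100 to 0.002 µg/mL, 70 h at 37 °C/5% CO2; Alamar Blue 2 h, fluorescence at ex 536/em 588 nm; IC50 by linear regression; melarsoprol control. SI relative to L6 cells.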

[7] = Half life in human liver microsomes at 1 uM by LC-MS analysis; format: ADME, Microsome
Summary of the method: (§2)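 Compound at 1 µM final (1 in 500 dilution of stock) incubated at 37 °C with human liver microsomes in 0.1 M phosphate buffer pH 7.4, 0.4 mg/mL protein. First-order depletion rate from exponential decay fit used to derive in vitro CLint and half-life; predicted hepatic extraction ratio from scaled CLint with liver blood flow 20.7 mL/min/kg.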

[8] = Intrinsic clearance in human liver microsomes at 1 uM after 60 mins by LC-MS analysis; format: ADME, Microsome; conditions: read-out: CLH; summary of the method: as §2
[9] = Kinetic solubility of the compound in phosphate buffer at pH 6.5 by nephelometry; format: physicochemical; conditions: read-out: Kinetic_solubility
Summary of the method: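 DMSO stocks spiked into pH 6.5 phosphate buffer or 0.01 M HCl (about pH 2.0), final DMSO 1% (v/v). Solubility range determined by nephelometry.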

[10] = tested on: Trypanosoma brucei rhodesiense; assay: Antitrypanosomal activity against Trypanosoma brucei rhodesiense STIB 900 bloodstream form after 70 hrs by Alamar blue assay; format: functional, organism-based; conditions: STIB 900, 70 h; summary of the method: as §1
[11] = Partition coefficient, log D of the compound at pH 7.4 by HPLC analysis; format: physicochemical; conditions: octanol/water
Summary of the method: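 Chromatographic gradient HPLC: mobile phase 50 mM ammonium acetate pH 7.4 (or ammonium formate pH 3.0) with an acetonitrile gradient of 0–100% over 10 min; UV detection at 220 and 254 nm.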

Trypanosoma cruzi = assay: Antitrypanosomal activity against Trypanosoma cruzi Tulahuen C2C4 amastigotes infected in rat L6 cells after 96 hrs by beta-galactosidase reporter gene assay; format: functional, organism-based; conditions: Tulahuen C2C4, L6, 96 h
Summary of the method: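 L-6 cells (2000/well, RPMI 1640 + 10% FBS, 2 mM L-glutamine) infected after 24 h with 5000 LacZ-expressing trypomastigotes. At 48 h the medium was replaced with eleven 3-fold drug dilutions (100 to 0.002 µg/mL). After 96 h, CPRG/Nonidet substrate added, colour read at 540 nm after 2–6 h. IC50 by linear regression from sigmoidal curves; benznidazole control.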

Plasmodium falciparum = assay: Antimicrobial activity against Plasmodium falciparum NF54 infected in human RBC after 48 hrs by [3H]hypoxanthine incorporation assay; format: functional, organism-based
Summary of the method: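 Erythrocytic stage, drug-sensitive strain, in hypoxanthine-free RPMI 1640 with HEPES, NaHCO3, neomycin, Albumax, human A+ red cells at 2.5% haematocrit, 0.3% parasitaemia. Eleven 3-fold dilutions from 100 to 0.002 µg/mL; 37 °C, 4% CO2/3% O2/93% N2. ³H-hypoxanthine added at 48 h, further 24 h, then harvested and scintillation-counted. IC50 by linear regression; chloroquine control.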

Leishmania donovani [12] = assay: Antimicrobial activity against Leishmania donovani amastigote form infected in mouse peritoneal macrophage after 96 hrs by Giemsa staining method; format: functional, organism-based
Summary of the method: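 Mouse peritoneal macrophages (4×10⁴/well, RPMI 1640 + 10% heat-inactivated FBS) infected after 24 h with 1.2×10⁵ axenic amastigotes; free parasites removed at 4 h, drug dilutions added next day. After 96 h, methanol fixation and 10% Giemsa staining; infected and non-infected macrophages counted, % reduction in parasite burden vs controls, IC50 by linear regression; miltefosine control.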

Row | Compound | IC50 (Leishmania donovani [1]) [nM] | solubility kinetic [2] [µg/mL] | selectivity ratio [3] | selectivity ratio [4] | IC50 (L6) [nM] | IC50 [5] [nM] | selectivity ratio [6] | half-life at 1 µM [7] [min] | microsomal CLint at 1 µM [8] [µL/min/mg] | solubility kinetic [9] [µg/mL] | IC50 [10] [nM] | logD [11] | IC50 (Trypanosoma cruzi) [nM] | IC50 (Plasmodium falciparum) [nM] | IC50 (Leishmania donovani [12]) [nM]
1 | O=C(Nc1ccc(Cl)c(-c2nc3ncccc3o2)c1)c1ccco1 | 1800 | 1.6 (≈ 4.71 µM) | 99 | > 345 | 23000 | 220 | 39 | 7 | 258 | 1.6 (≈ 4.71 µM) | 590 | 2.7 | 230 | 7800 | 
2 | O=C(Nc1ccc(Cl)c(-c2nc3ncccc3o2)c1)c1ccoc1 | 340 |  |  | 160 | 65000 | 300 | > 700 |  |  |  | 91 |  | 260 | 4900 | 12000
